tolC growth inh – blocks growth of E. coli BW25113 tolC mutant. AID 573. hit rate 2.2% among 65,000. growth inhibition, % at 10 µM (by protocol). OD615;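 active = growth inhibition at or above a cutoff equal to the mean over every tested compound plus 3 SD, cut at about 60% in these data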;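 note: growth measured after 20 h incubation at 37 °C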
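System: E. coli ΔtolC::kan strain BW25113; Buffer or medium: LB broth supplemented with 50 µg/mL kanamycin; Compound: 10 µM final, single dose; Incubation: bacterial growth with compound for 20 h at 37 °C; Signal: A615 absorbance measurement; Evaluation: growth inhibition in percent.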
CD11b adhes inh – inhibitors of human CD11b/CD18 binding to fibrinogen | K562 CD11b/CD18 adhesion to fibrinogen, ATPlite luminescence; Mn2+ added to activate the integrin | inhibition, % at 10 µM | hit rate 0.54% among 93,000 | AID 1497;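 active = primary inhibition of 50% or more at 10 µM, then 40% or more on retest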
Ecoli WT expand – E. coli BW25113 growth inhibition, expanded screen; growth inhibition, % at 100 µM; OD600 absorbance; hit rate 0.15% among 98,000;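 active = growth inhibition above about 50% at one test dose, limit read from the data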;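 note: growth measured after 20 h incubation at 37 °C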
CD11b adhes enh – CD11b/CD18-fibrinogen binding enhancement | P05107+P11215 | K562 CD11b/CD18 adhesion to fibrinogen, ATPlite luminescence | activation, % at 10 µM | hit rate 0.07% among 93,000 | AID 1499;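 active = 10 µM primary screen giving 50% or more activity, confirmed by 40% or more on retest at that dose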
PTK2B oligo ant – Pyk2 (human) oligomerization antagonism; Q293 cells, Pyk2 FERM NanoBiT luminescence; hits give low values; z-score (the deposit names both 25 µM and 10 µM); Q14289; hit rate 0.83% among 99,000;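 active = Z-score of -3 or lower, scaled per plate to the spread of control and sample wells; inactive = z-score above -3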;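 note: negative z-score means lost luminescence so less FERM oligomerization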
Target sequence (Q14289 whole entry, looked up): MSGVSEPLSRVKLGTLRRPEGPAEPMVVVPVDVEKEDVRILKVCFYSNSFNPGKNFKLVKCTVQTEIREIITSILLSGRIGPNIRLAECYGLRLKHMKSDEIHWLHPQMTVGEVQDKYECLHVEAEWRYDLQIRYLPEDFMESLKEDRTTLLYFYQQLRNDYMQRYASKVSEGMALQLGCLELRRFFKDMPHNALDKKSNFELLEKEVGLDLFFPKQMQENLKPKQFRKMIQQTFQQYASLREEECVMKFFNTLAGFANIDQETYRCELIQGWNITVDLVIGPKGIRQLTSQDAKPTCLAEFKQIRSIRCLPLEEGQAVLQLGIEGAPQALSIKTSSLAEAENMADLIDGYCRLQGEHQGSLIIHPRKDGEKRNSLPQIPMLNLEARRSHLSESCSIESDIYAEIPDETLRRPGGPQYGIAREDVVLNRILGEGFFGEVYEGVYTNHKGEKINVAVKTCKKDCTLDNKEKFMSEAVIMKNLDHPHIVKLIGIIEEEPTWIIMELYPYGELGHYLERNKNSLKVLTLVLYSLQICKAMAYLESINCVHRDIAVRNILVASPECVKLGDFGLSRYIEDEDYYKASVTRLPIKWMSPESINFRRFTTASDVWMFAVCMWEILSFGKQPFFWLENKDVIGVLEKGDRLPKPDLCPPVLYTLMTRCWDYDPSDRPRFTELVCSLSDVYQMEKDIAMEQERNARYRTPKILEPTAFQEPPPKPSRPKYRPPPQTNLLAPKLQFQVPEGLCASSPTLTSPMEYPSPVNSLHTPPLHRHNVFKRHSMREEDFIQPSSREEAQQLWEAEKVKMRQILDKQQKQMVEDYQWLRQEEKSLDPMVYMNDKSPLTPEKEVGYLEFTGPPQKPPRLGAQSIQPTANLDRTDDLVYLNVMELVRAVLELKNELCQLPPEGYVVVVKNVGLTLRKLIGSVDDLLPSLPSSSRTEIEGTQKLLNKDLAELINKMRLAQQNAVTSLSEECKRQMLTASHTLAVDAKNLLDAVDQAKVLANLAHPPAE
* hit, by the source's call; · = no result given. The list is not random: actives were taken first. Their share in the collection is about 2.3%.

SMILES	tolC growth inh	CD11b adhes inh	Ecoli WT expand	CD11b adhes enh	PTK2B oligo ant
Cc1cc(C)cc(N2C(=O)NC(=O)/C(=C/c3cccn3-c3ccc(Cl)cc3)C2=O)c1	·	0.2	·	60.2	·
COc1ccc(Oc2cc(NC(=O)c3nn(C)cc3[N+](=O)[O-])cc([N+](=O)[O-])c2)cc1	·	-3.9	-1.0	17.8	-3.66*
O[C@H]1C2CCC1C(N1CCCCC1)CC2 (stereo partly drawn)	-29.4	-4.5	2.0	-2.3	1.17
C1=C(CCNCc2ccccc2)CCCC1	·	-0.5	94.0*	4.8	0.79
CC(=NCc1cccnc1)c1c(O)n(C2CCCCC2)c(=O)[nH]c1=O	-7.9	-22.3	-5.0	-0.7	-1.85
COc1ccc(C(=O)N2CCOCC2)cc1S(=O)(=O)N1CCC(C)CC1	-6.2	-14.1	4.0	-2.0	0.43
CN1C(=O)C(=Cc2ccccc2Oc2ccc(Cl)cc2)C(=O)N(C)C1=O	·	46.5	25.0	-1.2	-3.92*
CC(=O)c1ccc2c(c1)C1C(Cl)C(Sc3ccccc3[N+](=O)[O-])CC1C(c1ccccc1[N+](=O)[O-])N2 (stereo not drawn)	·	·	·	·	-3.44*
CCCCN1C(=O)NC(=O)C2(Cc3c(nc4c(C)cccn4c3=O)N3CCc4ccccc4C32)C1=O (stereo not drawn)	97.9*	-15.3	-7.0	5.2	-1.21
CC[N+](C)(CC)CCCOC(=O)C(O)(c1ccccc1)C1CCCCC1 (stereo not drawn)	·	·	·	·	2.18
CCC(=Nc1ccc(OC)cc1OC)c1c(O)n(C2CCCCC2)c(=O)[nH]c1=O	76.9*	25.5	0.0	-8.0	-3.4*
CC(C)(C)c1nc(NCc2ccc3c(c2)OCO3)c2nnn(Cc3ccccc3Cl)c2n1	·	·	·	·	-0.67
Cc1ccc2cccc(OC(=O)N3CCCC3)c2n1	-6.8	-26.5	8.0	9.5	0.89
CCC(COC(=O)NC)NC(=O)Oc1ccccc1 (stereo not drawn)	·	-11.2	1.0	0.4	-1.54
COc1ccccc1CCNC1CCC(C(C)(C)C)CC1 (stereo not drawn)	·	16.4	25.0	-1.7	1.23
Cc1cc(OCC(=O)Nc2c(C)n(C)n(-c3ccccc3)c2=O)c2c3c(c(=O)oc2c1)CCC3	-41.7	4.2	·	2.7	·
COc1ccc(C2SCC(=O)Nc3c2c(C)nn3C2CCOC(C)(C)C2)cc1OC (stereo not drawn)	·	-17.9	2.0	-1.9	0.03
CCCCCCCSc1cc(OC)c(CCN(C)C)cc1OC	·	·	67.0*	·	0.06
CC(C)(C)n1c(O)c(C=Nc2ccc3c(c2)CCC3)c(=O)[nH]c1=O	81.6*	-12.9	-2.0	-0.7	0.32
CN1CCN(c2c[nH]c(=O)[nH]c2=O)CC1	-27.9	·	-2.0	·	0.31
O=C(Cn1cc(C(=O)c2ccccc2)c2ccccc21)NCc1ccco1	19.8	6.4	-5.0	1.0	-3.24*
COc1ccc(CCNCc2ccncc2)cc1	·	-1.2	0.0	0.7	0.42
Cc1nn(-c2ccccc2)c(Cl)c1C1C(C#N)=C(N)Oc2c1c(=O)oc1ccccc21 (stereo not drawn)	68.0*	21.2	-19.0	-6.8	-3.2*
CCCCn1c(=O)c(C(=O)Nc2ccccc2S(N)(=O)=O)c(O)c2ccccc21	98.1*	-11.2	-4.0	1.7	-1.15
Cc1ccc(C2C(S(C)(=O)=O)=C(O)C(=O)N2c2ccccc2)cc1 (stereo not drawn) (tested in a mixture with another compound)	74.9*	·	4.0	·	-0.8
SMILES	tolC growth inh	CD11b adhes inh	Ecoli WT expand	CD11b adhes enh	PTK2B oligo ant
Clc1ccc(CSC(Cn2ccnc2)c2ccc(Cl)cc2Cl)cc1 (stereo not drawn)	9.8	·	·	·	·
CCCCN1C(=O)NC(=O)C2(Cc3c(nc4ccccn4c3=O)N3CCc4ccccc4C32)C1=O (stereo not drawn)	43.2	6.4	8.0	1.4	-0.8
CCOC(=O)c1c(-c2ccc(OC)cc2)oc2ccc(OC(=O)N(C)C)cc12	67.8*	-1.7	-12.0	4.4	-1.46
CC(Cc1ccccc1)[n+]1cc(/N=C(\[O-])N(C)C)on1 (stereo not drawn)	0.5	0.9	3.0	-1.4	-0.12
CN1/C(=C\C=C\C2=[N+](C)c3ccc4ccccc4c3C2(C)C)C(C)(C)c2ccccc21	·	·	84.0*	·	·
Clc1ccc(COC(Cn2ccnc2)c2ccc(Cl)cc2Cl)cc1 (stereo not drawn)	100.0*	·	·	·	·
Nc1nnc(CCN2CCCCC2)s1	-3.6	·	·	·	0.68
Cc1oc2ccc(OC(=O)N(C)C)cc2c1C(=O)OC(C)C	22.1	-57.5	2.0	4.7	-0.16
ClCCNc1nc2ccc(Cl)cc2[nH]1	·	·	54.0*	·	-0.11
CCC(=NCc1cccnc1)c1c(O)n(C2CCCCC2)c(=O)[nH]c1=O	-2.9	6.4	4.0	0.4	-3.52*
CCC(=NCc1ccco1)c1c(O)n(C2CCCCC2)c(=O)[nH]c1=O	14.8	1.8	-6.0	2.3	-0.25
Cc1cccc(N2C(=O)NC(=O)/C(=C\c3cccn3-c3ccc(Cl)cc3)C2=O)c1	·	·	-7.0	·	-3.44*
CC1CCN(S(=O)(=O)c2ccc(NN=C(C#N)C#N)cc2)CC1	·	98.5*	10.0	-9.4	·
OC1(c2ccccc2F)CC2CCC(C1)N2CCN1CCOCC1 (stereo not drawn)	-10.5	-0.3	4.0	4.6	-0.27
CCOC(=O)C(O)(c1ccc(N(CC)C(=O)COc2ccccc2)cc1)C(F)(F)F (stereo not drawn)	·	10.0	·	6.8	-1.06
O=C(Oc1c(Cl)cc(Cl)c2ccccc12)N1CCCCC1	·	55.5*	0.0	-4.8	-0.92
O=C1C(=O)c2ccccc2-c2ccccc21	·	60.2*	30.0	-7.3	·
CCn1nc(-c2ccccc2)nc2c(=O)n(C)c(=O)nc1-2	100.0*	·	24.0	·	-0.25
CCCCCSc1cc(OC)c(CCN)cc1OC	·	16.2	5.0	1.7	0.44
